Compound activity (PubChem)
SENP8 block-1: SENP8 (human) protease inhibition | Q96LD8 | inhibition, % at 20 µM | 360,000 compounds, 0.64% hits | recombinant SENP8, Nedd8 substrate fluorescence | AID 602440; in the data active means inhibition mostly above about 40%, no sharp cut-off; inactive means mostly below about 27%
SENP8 block-2: inhibitors of human SENP8 protease; Q96LD8; purified SENP8, Z-RLRGG-aminoluciferin cleavage, luminescence; inhibition, % at 10 µM; 330,000 compounds, 1.2% hits; AID 2540; in the data active means inhibition above about 50%
SENP6 inh: blocks the human protease SENP6; Q9GZR1; Recombinant SENP6 catalytic domain, aminoluciferin luminescence; inhibition, % at 10 µM; 330,000 compounds, 1.8% hits; AID 2599;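 active means inhibition above about 50% at the single tested dose, limit read from the data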
SENP7 inh: SENP7 protease inhibition; Q9BQF6; recombinant SENP7, Z-RLRGG-aminoluciferin luminescence, 40 min; inhibition, % at 5 µM; 330,000 compounds, 1.5% hits;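 active means inhibition above about 50% at the single test dose, limit read from the data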
Target sequence (Q9BQF6 706-1050 limits assumed): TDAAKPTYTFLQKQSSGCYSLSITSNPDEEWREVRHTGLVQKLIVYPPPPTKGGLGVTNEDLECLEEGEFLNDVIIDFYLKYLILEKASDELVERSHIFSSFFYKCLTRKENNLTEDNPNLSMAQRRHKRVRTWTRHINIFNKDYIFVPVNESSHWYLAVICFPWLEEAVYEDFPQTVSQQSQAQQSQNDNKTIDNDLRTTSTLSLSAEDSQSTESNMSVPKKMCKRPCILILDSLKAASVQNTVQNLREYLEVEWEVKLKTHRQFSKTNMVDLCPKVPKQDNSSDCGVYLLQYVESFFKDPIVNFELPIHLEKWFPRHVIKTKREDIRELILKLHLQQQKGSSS
SENP1 inh: blocks the human SENP1 SUMO protease catalytic domain; Q9P0U3; recombinant SENP1 catalytic domain, CyPet-SUMO1-YPet FRET cleavage; inhibition, % at 10 µM; 360,000 compounds, 0.21% hits; AID 624204;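 active means inhibition at least 30% at 10 µM, raw YFP signal under a set limit, fluorescence ratio 0.5 to 1.5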
Target sequence (Q9P0U3 419-644 limits assumed): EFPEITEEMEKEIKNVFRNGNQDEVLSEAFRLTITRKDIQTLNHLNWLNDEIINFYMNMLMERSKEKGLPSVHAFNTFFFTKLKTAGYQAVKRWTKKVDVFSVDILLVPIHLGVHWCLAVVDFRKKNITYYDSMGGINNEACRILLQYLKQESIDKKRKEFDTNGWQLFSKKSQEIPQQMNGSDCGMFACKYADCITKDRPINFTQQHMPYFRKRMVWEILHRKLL
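Test system: recombinant human SENP1 catalytic domain, His6-tagged / Medium: pH 8 Tris buffer with EDTA, NaCl, BME, BSA, NP40, catalase / Also added: SUMO1 FRET substrate flanked by Cypet and Ypet, 25 nM / Times: 50 min reaction at room temperature / Signal: FRET, CFP and YFP emission / Control set: no-enzyme low control and enzyme-plus-DMSO high control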
SENP8 conf: confirmation of human SENP8 protease inhibitors; inhibition, % at 25 µM; 1,400 compounds, 15% hits; AID 624319; shares compounds with SENP8 block-1; purified SENP8, Nedd8-AMC/pro-Nedd8 cleavage fluorescence, 30 min; in the data active means inhibition mostly above about 39%, no sharp cut-off; inactive means mostly below about 34%
Hits are given with their value; - = inactive; . = not tested or not shown; ! = not active in a repeat. An excerpt weighted towards active compounds, which were near 2.5% of everything screened.

SMILES	SENP8 block-1	SENP8 block-2	SENP6 inh	SENP7 inh	SENP1 inh	SENP8 conf
CCOC(=O)c1ccc(S(=O)(=O)Nc2cc(S(=O)(=O)Nc3ccc(OC)cc3)ccc2O)cc1	-	-	-	-	-	.
Cc1cc(NS(=O)(=O)c2ccc(NC(=O)C(CC(C)C)N3C(=O)c4ccccc4C3=O)cc2)nc(C)n1 (centres undefined)	42.4	-	-	-	-	-
COc1ccccc1OCCCCN1CCN(c2ccccc2OC)CC1	48	-	-	-	-	-
NC(=NC1CCCCC1)c1ccc([N+](=O)[O-])cc1	41.7	-	-	-	-	-
Cc1[nH][nH]c(=O)c1C(c1c(C)[nH][nH]c1=O)c1cn(C)c2ccccc12	77	.	.	.	-	50
CC(C)Oc1ccc(CNC(=O)C2CCCN(S(=O)(=O)N3CCOCC3)C2)cc1 (centres undefined)	-	-	-	-	-	.
COc1ccc(NC(=O)CS(=O)CC(=O)Nc2ccc(NC(C)=O)cc2)cc1 (centres undefined)	-	-	-	-	-	.
O=C1C(c2ccc(F)cc2)N(Cc2ccc3c(c2)OCO3)C(=O)CN1C1CCCCCC1 (centres undefined)	-	-	-	-	-	.
CC1(C)Cc2ccccc2C(N/N=C/c2ccc(Cl)cc2)=N1	-	-	-	-	-	.
COc1ccc(S(=O)(=O)N2CCOCC2)cc1NC(=O)c1ccc(S(=O)(=O)N(C)c2ccccc2OC)cc1	-	.	.	.	-	.
Cc1cc(=S)[nH]c2c(C)cccc12	40	-	-	-	-	-
Cc1ccc(S(=O)c2ccc([N+](=O)[O-])c3nonc23)cc1 (centres undefined)	61	.	.	.	-	-
Cc1ccc(C(=O)Nc2ncc([N+](=O)[O-])s2)cc1	-	.	.	.	-	.
COc1cc(Br)c(C(=O)c2nccc3cc(OC)c(OC)cc23)cc1OC	113	95	90	92	-	101
O=C(NCc1ccccc1F)c1cccc(S(=O)(=O)N2CCCCCC2)c1	-	-	-	-	-	.
COc1ccc(CSc2nnnn2C)cc1[N+](=O)[O-]	48.3	-	-	-	-	-
COCc1cc([C@@H]2C[C@H]3CN(c4ccccc4)C(=O)[C@]34CCCN24)ccc1OC	42	-	-	-	-	-
Cn1cnnc1SCC(=O)Nc1ccc(F)cc1	-	-	-	-	-	.
CCOC(=O)CN1C(=O)S/C(=C/c2ccc(O)c([N+](=O)[O-])c2)C1=O	48	-	-	-	-	-
Cc1ccc2oc(-c3ccc(NC(=O)CC(C)C)cc3)nc2c1	-	-	-	-	-	.
CC(=O)[C@@H]1[C@@H]2C(=O)N(c3ccc(F)c(Cl)c3)C(=O)[C@@H]2C2c3ccccc3C=CN21 (some centres undefined)	.	-	-	-	.	.
CC(=O)c1c(O)cc(O)c(C(C)=O)c1O	44.6	-	-	-	-	-
Cc1ccc(Nc2nc(N)c([N+](=O)[O-])c(N3CCOCC3)n2)cc1C	41	-	-	-	-	-
CS(=O)(=O)NCc1csc(-c2ccccc2)n1	44	-	-	-	-	-
O=C(c1ccccc1)[C@@H]1[C@@H](C(=O)c2ccc(F)cc2)[C@@]2(C(=O)Nc3ccccc32)[C@H]2c3ccccc3C=CN12	53.8	-	64.4	-	-	65.8
SMILES	SENP8 block-1	SENP8 block-2	SENP6 inh	SENP7 inh	SENP1 inh	SENP8 conf
NC(=O)c1nc(C(=O)N2CCN(c3ccccc3)CC2)c2ccccc2n1	-	-	-	-	-	.
COc1ccc(NC(=O)c2cc3cccc(OC)c3oc2=Nc2ccc(C(=O)O)cc2)cc1OC	-	.	.	.	-	.
CN(C)c1cc[n+](CC(=O)c2ccc(-c3ccccc3)cc2)cc1	-	-	-	-	-	.
N#Cc1c(C(F)(F)F)cc(-c2ccccc2)[nH]c1=O	-	-	-	-	-	.
COC1CCN(Cc2c(C(=O)N3CCN(C4CCCCC4)CC3)nc3ccccn23)CC1	-	-	-	-	-	.
CC(=O)Nc1cccc(/C(C)=N/N2C(C)CCCC2C)c1 (centres undefined)	-	-	-	-	-	.
Oc1ccc(Br)cc1-c1cc(-c2ccccc2Cl)[nH]n1	42.1	-	-	-	-	-
Cn1cccc1C(=O)OCc1cc(-c2ccco2)on1	-	-	-	-	-	.
Cc1nnc(SCc2ccccc2)nc1/C=C/NOCc1ccc(Cl)cc1Cl	53.5	-	-	-	-	-
O=c1[nH]c(CN2CCCCC2)ccc1O	68	.	.	.	-	38
Cc1cccnc1NC(=O)CN1C(=O)COc2ccc(Cl)cc21	-	-	-	-	-	.
O=C(N/N=C/c1ccc(OCc2ccccc2)cc1)c1ccncc1	-	-	-	-	-	.
Cc1ccc(C(=O)N=c2sccn2C)o1	-	-	-	-	-	.
CCc1nnc(NS(=O)(=O)c2ccc(Nc3ccc([N+](=O)[O-])c4nonc34)cc2)s1	45	-	-	-	-	-
O=C(COC(=O)c1ccc([N+](=O)[O-])o1)NCc1ccc2c(c1)OCO2	41.2	-	-	-	-	76.1
Cc1ccc(C(=O)N/C(=C/c2ccc(-c3cccc([N+](=O)[O-])c3)o2)C(=O)NC(C)C)cc1	47	-	-	-	-	-
N#CC1=C(N)Oc2c(oc(CO)cc2=O)C1c1cccs1 (centres undefined)	45	-	-	-	-	-
COc1ccccc1-[n+]1c(C)cc(/C=C2\Sc3ccccc3N2C)cc1C	-	-	-	-	-	.
CC(C)CC(=O)Nc1c2c(nn1-c1cccc(Cl)c1)CS(=O)(=O)C2	-	-	-	-	-	.
CCN(CC)c1ccc(N=Cc2ccc(N(CC)CC)cc2O)cc1	57.6	-	-	-	-	-
C=CCNc1nc2c3ccccc3n(C(C)=O)c2s1	51.0	-	-	-	-	-
O=C(c1ccc(F)cc1)N1CCN(c2cc(N3CCCCC3)c(F)cc2[N+](=O)[O-])CC1	-	-	-	-	-	.
CCOc1ccc(S(=O)(=O)c2ccc(C)cc2)c2c1no[n+]2[O-]	-	.	.	.	-	.
COC(=O)C1=C(C)N(C2CCCCC2)C(=O)C1	42	-	-	-	-	-
COC(=O)CCCC1=CC2=CC(=O)C(C)(OC(=O)c3cccs3)C(=O)C2=CN1CCN1CCOCC1 (centres undefined)	50.9	-	-	-	-	55.4
CSc1ccccc1C(=O)Nc1cc(C)cc(C)c1	-	-	-	-	-	.
COc1ccccc1OCC(O)Cn1c(=N)n(Cc2ccccc2)c2ccccc21 (centres undefined)	-	-	-	-	-	.
